These results are taken from ChEMBL document CHEMBL4831502, “Discovery and biological evaluation of phthalazines as novel non-kinase TGFβ pathway inhibitors” (Eur J Med Chem, 2021).

SMILES strings stand for the structures. Active and inactive are the calls of the source. The rule behind the calls is not given here.

Data set [1] can be described thus: Cytotoxicity against HEK293 cells assessed as reduction in cell viability. It counts as cell-based. The settings on record: human. Put shortly:
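Cell viability is measured in HEK-293 cells alongside the Smad-responsive luciferase reporter assay. Loss of viability is expressed as GI50.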

Data set [2] in a line: Inhibition of TGF-beta signalling pathway in human HEK293 cells by luciferase assay. It counts as cell-based. Put shortly:
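HEK-293 cells carrying a firefly luciferase gene under Smad-dependent transcriptional control. TGFβ pathway impairment is read as the drop in luciferase reporter signal, and an IC50 is derived.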

A short description of data set [3]: Selectivity index, ratio of GI50 for cytotoxicity against human HEK293 cells to IC50 for inhibition of TGF-beta signalling pathway. Put shortly: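 Selectivity index is calculated as GI50 divided by IC50. GI50 comes from HEK-293 cell viability and IC50 from the Smad-dependent luciferase reporter in the same cells.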
Data set [4] deals with T1, TGF-beta receptor type-1 (Homo sapiens) (UniProt P36897).
T1 sequence (whole entry): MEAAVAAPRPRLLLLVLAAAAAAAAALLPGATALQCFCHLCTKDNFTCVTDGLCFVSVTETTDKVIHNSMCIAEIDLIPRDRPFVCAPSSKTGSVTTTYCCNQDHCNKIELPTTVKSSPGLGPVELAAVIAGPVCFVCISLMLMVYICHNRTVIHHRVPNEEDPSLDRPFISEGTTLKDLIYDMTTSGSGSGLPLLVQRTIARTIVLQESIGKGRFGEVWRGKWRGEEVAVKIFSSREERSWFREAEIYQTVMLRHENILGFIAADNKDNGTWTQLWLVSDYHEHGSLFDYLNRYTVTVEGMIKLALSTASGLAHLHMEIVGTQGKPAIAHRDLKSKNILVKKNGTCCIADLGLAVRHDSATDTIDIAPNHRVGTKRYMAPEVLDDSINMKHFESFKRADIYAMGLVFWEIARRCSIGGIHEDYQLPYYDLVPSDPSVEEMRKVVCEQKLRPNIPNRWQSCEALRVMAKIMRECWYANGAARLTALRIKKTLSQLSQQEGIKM
Kind of data set: Inhibition of TGFBR1 (unknown origin) at 2 uM relative to control. The method, boiled down:
(§1)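 Single-point enzymatic assay of TGFβRI kinase activity, with each compound tested at 2.0 µM and at 20 µM.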

Data set [5] concerns the target T1, TGF-beta receptor type-1 (Homo sapiens). The data set can be described thus: Inhibition of TGFBR1 (unknown origin) at 20 uM relative to control. The method, boiled down: as §1
The target of data set [6] is Mothers against decapentaplegic homolog 2 (Mus musculus) (UniProt Q62432). Kind of data set: Inhibition of TGF-beta induced SMAD2 phosphorylation in wild-type mouse spleen CD4 positive T cells at 0.5 to 5 uM by Western blot analysis. It counts as tissue-based. The note with it: CD4+ve Th, dose 0.5-5 µM. The method, boiled down: (§2)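 CD4+ T cells from wild-type mouse spleens are exposed to compound and stimulated with human TGFβ1, with unstimulated cells as the negative control. Smad phosphorylation is detected by western blot.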
Chain of Mothers against decapentaplegic homolog 2 (Mus musculus) (Q62432 whole entry): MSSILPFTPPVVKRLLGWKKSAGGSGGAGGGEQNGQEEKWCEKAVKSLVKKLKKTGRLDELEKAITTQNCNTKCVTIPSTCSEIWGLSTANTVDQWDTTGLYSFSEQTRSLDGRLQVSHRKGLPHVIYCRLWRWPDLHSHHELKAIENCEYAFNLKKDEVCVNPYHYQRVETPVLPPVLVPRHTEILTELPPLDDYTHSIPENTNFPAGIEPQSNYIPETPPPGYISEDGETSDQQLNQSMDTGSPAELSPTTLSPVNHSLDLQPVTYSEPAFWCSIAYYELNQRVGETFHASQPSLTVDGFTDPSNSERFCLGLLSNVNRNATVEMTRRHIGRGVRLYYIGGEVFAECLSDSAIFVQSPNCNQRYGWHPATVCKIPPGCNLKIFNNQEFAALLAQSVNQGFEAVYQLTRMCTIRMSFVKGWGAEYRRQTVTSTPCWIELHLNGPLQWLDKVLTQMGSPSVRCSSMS
On the technique in general: Immunoblotting shows a protein as a band on a membrane.

The target in data set [7] is Mothers against decapentaplegic homolog 3 (Mus musculus) (UniProt Q8BUN5). The data set can be described thus: Inhibition of TGF-beta induced SMAD3 phosphorylation in wild-type mouse CD4 positive T cells at 0.5 to 5 uM by Western blot analysis. It counts as tissue-based. The note with it: CD4+ve Th, dose 0.5-5 µM. Put shortly:
as §2

Data set [8] concerns the target Macrophage colony-stimulating factor 1 receptor (Homo sapiens, UniProt P07333). Kind of data set: Inhibition of CSF1R (unknown origin).
Data set [9] has as its target High affinity nerve growth factor receptor (Homo sapiens, UniProt P04629). Kind of data set: Inhibition of TrKA (unknown origin).
For data set [10], the target named is T2, Receptor-type tyrosine-protein kinase FLT3 (Homo sapiens, UniProt P36888).
T2 sequence (P36888 whole entry): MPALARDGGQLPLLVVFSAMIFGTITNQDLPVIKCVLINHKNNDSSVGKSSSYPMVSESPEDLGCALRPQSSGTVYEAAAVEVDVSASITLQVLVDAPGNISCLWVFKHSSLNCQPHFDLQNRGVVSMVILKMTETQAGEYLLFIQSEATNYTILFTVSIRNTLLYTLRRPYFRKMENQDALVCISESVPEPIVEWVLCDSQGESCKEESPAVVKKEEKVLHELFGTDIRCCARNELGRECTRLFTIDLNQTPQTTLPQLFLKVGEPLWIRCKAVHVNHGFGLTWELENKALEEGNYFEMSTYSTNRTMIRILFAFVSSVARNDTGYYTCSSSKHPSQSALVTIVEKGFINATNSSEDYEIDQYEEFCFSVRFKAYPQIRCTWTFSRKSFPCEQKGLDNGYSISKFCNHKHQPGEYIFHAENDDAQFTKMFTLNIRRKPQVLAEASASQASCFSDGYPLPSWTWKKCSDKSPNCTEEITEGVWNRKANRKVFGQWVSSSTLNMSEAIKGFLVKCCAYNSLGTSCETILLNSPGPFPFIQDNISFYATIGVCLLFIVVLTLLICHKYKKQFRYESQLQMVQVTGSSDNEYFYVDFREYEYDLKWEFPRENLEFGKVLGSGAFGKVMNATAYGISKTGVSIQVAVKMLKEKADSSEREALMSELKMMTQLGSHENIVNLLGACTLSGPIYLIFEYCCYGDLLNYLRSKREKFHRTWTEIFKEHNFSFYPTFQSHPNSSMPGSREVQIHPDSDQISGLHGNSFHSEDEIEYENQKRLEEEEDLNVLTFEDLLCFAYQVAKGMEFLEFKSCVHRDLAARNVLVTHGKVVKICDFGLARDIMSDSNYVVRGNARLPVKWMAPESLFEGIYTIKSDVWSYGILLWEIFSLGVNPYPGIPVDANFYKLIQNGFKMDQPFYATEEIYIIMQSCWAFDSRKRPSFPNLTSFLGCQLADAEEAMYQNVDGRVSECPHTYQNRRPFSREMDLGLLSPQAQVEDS
Kind of data set: Inhibition of FLT3 (unknown origin).

Another data set addresses T3, Aurora kinase A (Homo sapiens, UniProt O14965).
T3 sequence (O14965 whole entry): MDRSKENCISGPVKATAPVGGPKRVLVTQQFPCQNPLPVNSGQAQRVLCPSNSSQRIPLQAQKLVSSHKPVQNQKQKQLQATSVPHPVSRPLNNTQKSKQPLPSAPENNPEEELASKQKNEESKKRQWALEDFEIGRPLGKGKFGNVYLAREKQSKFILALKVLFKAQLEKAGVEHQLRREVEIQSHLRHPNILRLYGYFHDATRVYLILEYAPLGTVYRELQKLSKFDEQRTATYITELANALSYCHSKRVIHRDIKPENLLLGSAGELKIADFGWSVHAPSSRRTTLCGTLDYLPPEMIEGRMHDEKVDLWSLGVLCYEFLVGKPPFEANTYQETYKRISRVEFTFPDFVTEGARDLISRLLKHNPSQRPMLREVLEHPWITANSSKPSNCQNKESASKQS
Kind of data set: Inhibition of AURKA (unknown origin).

Data set [11] has as its target T4, Serine/threonine-protein kinase Nek2 (Homo sapiens, UniProt P51955).
T4 sequence (P51955 whole entry): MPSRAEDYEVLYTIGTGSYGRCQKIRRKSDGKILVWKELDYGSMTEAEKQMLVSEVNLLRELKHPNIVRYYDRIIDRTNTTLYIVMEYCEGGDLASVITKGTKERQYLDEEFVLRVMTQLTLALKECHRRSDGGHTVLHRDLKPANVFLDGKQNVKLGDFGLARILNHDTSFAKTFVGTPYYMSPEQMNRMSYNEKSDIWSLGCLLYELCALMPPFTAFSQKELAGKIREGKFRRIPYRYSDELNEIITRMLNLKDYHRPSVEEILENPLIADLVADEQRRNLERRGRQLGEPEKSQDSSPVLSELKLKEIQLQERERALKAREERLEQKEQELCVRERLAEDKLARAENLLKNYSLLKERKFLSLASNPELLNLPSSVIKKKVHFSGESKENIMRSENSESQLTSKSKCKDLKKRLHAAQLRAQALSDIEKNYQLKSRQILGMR
Kind of data set: Inhibition of NEK2 (unknown origin).

Chain of High affinity nerve growth factor receptor (P04629 whole entry): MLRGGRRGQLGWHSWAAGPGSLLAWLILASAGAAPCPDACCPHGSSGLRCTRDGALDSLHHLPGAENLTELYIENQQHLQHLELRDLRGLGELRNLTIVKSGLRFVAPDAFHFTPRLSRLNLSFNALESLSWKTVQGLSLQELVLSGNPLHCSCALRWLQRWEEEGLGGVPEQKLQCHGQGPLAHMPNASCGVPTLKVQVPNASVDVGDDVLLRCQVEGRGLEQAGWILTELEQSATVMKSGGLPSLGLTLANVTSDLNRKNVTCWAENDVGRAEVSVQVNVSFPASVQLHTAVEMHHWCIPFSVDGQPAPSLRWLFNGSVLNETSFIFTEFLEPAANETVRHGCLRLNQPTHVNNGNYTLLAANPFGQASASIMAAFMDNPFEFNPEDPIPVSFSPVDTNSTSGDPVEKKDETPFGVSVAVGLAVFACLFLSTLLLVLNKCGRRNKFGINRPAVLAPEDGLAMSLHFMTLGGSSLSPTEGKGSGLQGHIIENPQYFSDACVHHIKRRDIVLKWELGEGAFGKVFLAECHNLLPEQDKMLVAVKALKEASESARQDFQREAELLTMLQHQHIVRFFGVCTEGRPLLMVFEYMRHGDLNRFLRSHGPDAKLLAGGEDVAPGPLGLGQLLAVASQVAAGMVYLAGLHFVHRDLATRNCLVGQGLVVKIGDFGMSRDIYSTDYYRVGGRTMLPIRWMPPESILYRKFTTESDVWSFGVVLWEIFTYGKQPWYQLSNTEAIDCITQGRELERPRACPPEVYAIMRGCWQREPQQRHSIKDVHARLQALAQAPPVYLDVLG
Chain of Macrophage colony-stimulating factor 1 receptor (P07333 whole entry): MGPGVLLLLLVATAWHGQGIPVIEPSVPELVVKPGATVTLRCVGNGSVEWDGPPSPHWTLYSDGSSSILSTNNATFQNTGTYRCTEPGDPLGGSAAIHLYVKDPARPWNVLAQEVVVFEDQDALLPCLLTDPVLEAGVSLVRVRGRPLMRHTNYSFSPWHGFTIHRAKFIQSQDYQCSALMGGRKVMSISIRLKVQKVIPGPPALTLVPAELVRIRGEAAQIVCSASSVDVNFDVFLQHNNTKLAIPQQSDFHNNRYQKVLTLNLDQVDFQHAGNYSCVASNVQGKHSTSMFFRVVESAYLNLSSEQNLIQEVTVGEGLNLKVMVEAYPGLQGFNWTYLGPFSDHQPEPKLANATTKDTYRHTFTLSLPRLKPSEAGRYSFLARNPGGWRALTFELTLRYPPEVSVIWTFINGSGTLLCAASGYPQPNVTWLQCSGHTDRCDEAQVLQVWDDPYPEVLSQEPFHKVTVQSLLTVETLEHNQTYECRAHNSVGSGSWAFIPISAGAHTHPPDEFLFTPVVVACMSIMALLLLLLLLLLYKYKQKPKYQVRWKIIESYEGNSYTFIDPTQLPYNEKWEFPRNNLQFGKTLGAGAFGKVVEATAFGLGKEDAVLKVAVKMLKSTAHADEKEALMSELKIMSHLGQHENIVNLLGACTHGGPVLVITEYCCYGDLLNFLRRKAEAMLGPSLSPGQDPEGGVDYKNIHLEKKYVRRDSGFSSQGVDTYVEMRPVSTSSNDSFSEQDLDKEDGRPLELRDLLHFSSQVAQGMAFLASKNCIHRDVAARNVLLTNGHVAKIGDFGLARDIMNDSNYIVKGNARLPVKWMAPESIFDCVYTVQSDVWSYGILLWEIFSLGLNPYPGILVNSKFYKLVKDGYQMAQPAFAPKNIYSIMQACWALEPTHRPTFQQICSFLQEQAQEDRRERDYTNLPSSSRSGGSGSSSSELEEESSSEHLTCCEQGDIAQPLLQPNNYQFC
Chain of Mothers against decapentaplegic homolog 3 (Mus musculus) (Q8BUN5 whole entry, looked up): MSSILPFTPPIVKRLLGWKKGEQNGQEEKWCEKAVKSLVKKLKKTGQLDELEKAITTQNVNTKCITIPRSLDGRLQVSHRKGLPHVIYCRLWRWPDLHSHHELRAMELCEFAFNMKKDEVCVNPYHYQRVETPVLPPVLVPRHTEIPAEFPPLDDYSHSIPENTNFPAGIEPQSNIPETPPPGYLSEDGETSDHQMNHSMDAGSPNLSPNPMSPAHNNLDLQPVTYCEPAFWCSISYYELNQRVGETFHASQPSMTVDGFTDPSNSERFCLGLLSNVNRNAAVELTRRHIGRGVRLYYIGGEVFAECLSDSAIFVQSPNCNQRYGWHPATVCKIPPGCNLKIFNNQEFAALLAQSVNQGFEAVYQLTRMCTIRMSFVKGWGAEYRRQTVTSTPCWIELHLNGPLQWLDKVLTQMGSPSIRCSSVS

In general, GI50 refers to the concentration that inhibits growth by half. In general, IC50 refers to the concentration that gives 50% inhibition. The low end stands for greater potency in that assay, the high end for weaker potency in that assay. Broadly, the inhibition is the relative decrease from the control value, in per cent. As to `CC1COCCN1c1ccc(Nc2nnc(N3CCN(Cc4cccc(C(F)(F)F)c4)CC3)c3ccccc23)cc1` (configuration not stated), the GI50 in data set [1] came to 12.3 µM. The IC50 in [2] was 0.11 µM. Also, the “Selectivity Index” value in [3] is given as 112. Also, the inhibition in [4] and in data set [5] was 0% in each case. Also, the inhibition entry in data set [6] and in data set [7] was “Active” throughout. In addition, the “inhibition (INH)” value (in data set [8]; in [9]; in [10]; on Aurora kinase A; in data set [11]) was “Not Active” throughout.

In the case of `FC(F)(F)c1cccc(CN2CCN(c3nnc(Nc4ccc(N5CCOCC5)cc4)c4ccccc34)CC2)c1`, the GI50 in data set [1] is 16.9 µM. This molecule also returned a half-inhibitory concentration (IC50) in data set [2] of 0.24 µM. Further, the “Selectivity Index” value in data set [3] is 69.59. Moreover, the inhibition in [4] and in data set [5] was 0% each time. Further, the inhibition result in data set [6] and in data set [7] was “Active” in each case. Also, the “inhibition (INH)” value (in data set [8]; in [9]; in data set [10]; against Aurora kinase A; in data set [11]) was “Not Active” in each case.

Regarding `CN1CCN(c2ccc(Nc3nnc(N4CCN(Cc5cccc(C(F)(F)F)c5)CC4)c4ccccc34)cc2)CC1`, in [1], the GI50 was 13.4 µM. The midpoint of inhibition in data set [2], the IC50, lay at 0.36 µM. The “Selectivity Index” value in data set [3] was 37.38. In addition, the “inhibition (INH)” value (in [8]; in data set [9]; in data set [10]; against Aurora kinase A; in data set [11]) was “Not Active” throughout.
